# Source: PubChem (several laboratories)
# The list is not random: actives were taken first. Their share in the collection is about 5.3%.
# Cav32 inh: human Cav3.2 channel inhibition, primary screen | O95180 | Cav3.2-expressing cells, Fluo-4 calcium fluorescence FDSS; hits give low values | B-score at 10 µM | hit rate 4% among 100,000 | AID 449739;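 active = single-dose well whose peak fluorescence ratio is a statistical outlier from its plate by either plate-standardised score or position-corrected B-score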
# EphB4 ephrin blk: antagonists of human EphB4-ephrin-B2 interaction; P54760; EphB4 LBD / TNYL-RAW-Alexa532 peptide, fluorescence polarization; inhibition, % at 7 µM; hit rate 0.15% among 97,000;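 active = inhibition above the screen-wide mean inhibition plus 3 SD, cut at about 15% in these data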
# PLK1 PBD inh: Plk1 (human) PBD binding inhibition. P53350. Plk1 PBD phosphopeptide binding, fluorescence polarization. inhibition, %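 (tested at about 20 µM)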. hit rate 0.13% among 97,000. AID 693; in the data active = inhibition above about 34%, passing the limit was not always enough
# FAK blocker: FAK (human) kinase inhibition; biochemical FAK kinase activity assay; inhibition, %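 (tested at 7 µM)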; hit rate 0.84% among 97,000; AID 727; in the data active = inhibition above about 19%
# HIV Rev-RRE inh: inhibitors of HIV-1 Rev-RRE RNA interaction. hit rate 0.79% among 97,000. inhibition, % at 8 µM. P05866. Rev peptide-RRE RNA binding, FRET;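 active = inhibition above the screen-wide mean plus 3 SD, cut at about 35% in these data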
#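 Test system – labelled RRE RNA duplex and labelled Rev peptide · Signal – fluorescein-to-Cy5 FRET, 480 nm excitation · Evaluation – % inhibition of FRET ratio versus controls · Benchmarks – DMSO low control, neomycin B high control · Incubation – 5 min RNA-compound premix plus 15 min binding step, 25 °C · Medium – HEPES pH 7.5 salt buffer with EDTA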
# PLK1 inh: inhibitors of human PLK1 kinase | P53350 | recombinant PLK1 kinase, TR-FRET peptide phosphorylation | inhibition, % at 10 µM | hit rate 0.53% among 97,000;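 active = inhibition of 50% or more in the single-concentration screen; inactive = inhibition below 50%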
# PLK1 inh conf: confirmation of human PLK1 kinase inhibitors | shares compounds with PLK1 inh | recombinant PLK1 kinase, TR-FRET peptide phosphorylation | inhibition, % at 10 µM | hit rate 20% among 210 | AID 744;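 active = inhibition at or above 50% in each of two repeat confirmation tests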
# Plk1 interf: counter-screen for Plk1 inhibitors: compound assay interference; inhibition (interference), % at 10 µM; Plk1 TR-FRET assay interference, compound added post-reaction; AID 756; shares compounds with PLK1 inh; 210 tested, under 10 active;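 active = both duplicate runs show 50% or greater inhibition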
# Numbers stand for hits; 0 = inactive; - = no result given; [ ] = remark or other dose.
SMILES,Cav32 inh,EphB4 ephrin blk,PLK1 PBD inh,FAK blocker,HIV Rev-RRE inh,PLK1 inh,PLK1 inh conf,Plk1 interf
O=C(CSc1nnc(-c2cccnc2)n1-c1ccccc1)N1CCN(c2ccc(F)cc2)CC1,4,0,0,0,0,0,-,-
CN(C)/C=C(\C#N)C(=O)c1cccc(Oc2ccc(Br)cc2)c1,-4.2,0,0,0,0,0,-,-
CCCCCn1c(N2CCN(c3cccc(Cl)c3)CC2)nc2c1c(=O)[nH]c(=O)n2C,-5.4,0,0,0,0,0,-,-
CC(=NCCN1CCN(C(=S)Nc2ccccc2)CC1)C1=C(O)CC(C)(C)CC1=O,0,0,0,0,0,0,-,-
CCOC(=O)CSc1nc2ccccc2c(=O)[nH]1,0,0,0,0,0,72,0,0
Nc1ncnc(Nc2ccccc2C(F)(F)F)n1,-,0,0,0,0,72,70,0
O=C(Nc1ccc(S(=O)(=O)N2CCc3ccccc3C2)cc1)C1CCCO1 (centres undefined),-3.95,0,0,0,0,0,-,-
Cc1ccc2[nH]cc(CCNC(=O)Nc3ccccc3)c2c1,-3.9,0,0,0,0,0,-,-
CCC1Sc2ccccc2N(CC(=O)NCCC2=CCCCC2)C1=O (centres undefined),-5.8,0,0,0,0,0,-,-
COc1cccc2oc(-c3ccco3)cc(=O)c12,0,-,-,-,-,-,-,-
CCN(CC)S(=O)(=O)c1cc(C(=O)Nc2ccc(Cl)cn2)ccc1C,-4.3,-,-,-,-,-,-,-
COC(=O)CP(=O)(c1ccccc1)c1ccccc1,0,0,0,0,0,0,-,-
CC1(C)Oc2nc3ccccc3n2/C1=C\C#N,0,0,0,0,0,0,-,-
COc1ccc(/C=N/NC(=O)c2ccoc2C)cc1COc1ccc(Cl)cc1,-6.5,0,0,0,0,0,-,-
Cc1ccc2[nH]cc(CCNC(=O)c3cccnc3)c2c1,0,0,0,0,0,0,-,-
Cc1ccc(S(=O)(=O)N/N=C2/CC(c3ccccc3)Oc3ccccc32)cc1 (centres undefined),0,0,0,0,0,0,-,-
COc1cc(C2C(C(=O)OC(C)C)=C(C)Nc3ncnn32)cc(OC)c1OC (centres undefined),0,0,0,0,0,81,0,0
COC(=O)c1[nH]c2ccc(Cl)cc2c1NC(=O)CN1CCC(C(N)=O)CC1,0,0,0,0,0,72,0,0
COC(=O)[C@@H]1C[C@@]2(O)[C@@H](O)[C@@H](O)[C@@H](O)C[C@H]2N1Cc1ccc(Cl)cc1,0,-,-,-,-,-,-,-
COc1ccc(S(=O)(=O)NCC2CCC(C(=O)N3CCC4(CC3)OCCO4)CC2)cc1 (centres undefined),0,0,0,0,0,0,-,-
OCCN1CCN(c2ncnc3ccc(Br)cc23)CC1,-,0,0,0,0,79,0,0
O=C(Nc1cccnc1)c1cnn2cccnc12,0,0,0,0,0,76,63,0
Cc1cccc(Nc2ncnc3nc[nH]c23)c1,0,0,0,0,0,76,81,0
CC(=O)Nc1ccc(Sc2ncccc2C(=O)Nc2ccc(F)cc2)cn1,0,0,0,0,0,0,-,-
Cc1c(NC(=O)c2ccc(N3CCCC3)c([N+](=O)[O-])c2)cccc1-c1nc2ccccc2s1,-4.61,0,0,0,0,0,-,-
SMILES,Cav32 inh,EphB4 ephrin blk,PLK1 PBD inh,FAK blocker,HIV Rev-RRE inh,PLK1 inh,PLK1 inh conf,Plk1 interf
Fc1ccc(/C=N/n2c(-c3cccs3)n[nH]c2=S)cc1,0,0,0,0,0,0,-,-
Cc1ccc(Oc2ccc(-c3nc(N)nc(N)n3)cc2)cc1C,0,0,0,0,0,0,-,-
OC(CN1C2=NCCCN2c2ccccc21)c1ccc(Cl)cc1 (centres undefined),0,0,0,0,0,80,0,0
Cc1c2cnn(-c3ccccc3)c(=O)c2c(C)n1CCCC(=O)N1CCN(c2ncccn2)CC1,5.5,-,-,-,-,-,-,-
CCCCN(Cc1ccccc1)S(=O)(=O)c1cc(Br)cc2c1N(C(C)=O)C(C)C2 (centres undefined),-3.3,0,0,0,0,0,-,-
Cc1ccnc(N2CCC(C(=O)Nc3cccc(C(F)(F)F)c3)CC2)n1,0,-,-,-,-,-,-,-
C=CC[C@]12CC=CC(=O)[C@@]1(O)O[C@H](c1ccc(OC)c(OC)c1)[C@H]2C,0,-,-,-,-,-,-,-
COc1ccc2c(c1)c(CC(=O)Nc1ccc(C)cc1)c(C)n2C(=O)c1ccc(Cl)cc1,-3.9,0,0,0,0,0,-,-
CCCN1C[C@H](CSC)C[C@@H]2c3cccc4[nH]cc(c34)C[C@H]21,0,-,-,-,-,-,-,-
Cc1cccn2c(N)c(-c3ccccc3)nc12,0,0,0,0,108[fluorescence artefact?],0,-,-
Cc1nc2ccccc2n1CCC(=O)O,0,0,0,0,0,0,-,-
O=c1cc(/C=C/c2ccccc2)oc2ccccc12,0,0,0,0,0,0,-,-
c1ccc(COc2ccc(Nc3ncnc4nc[nH]c34)cc2)cc1,0,0,0,0,0,72,0,0
CCCN(CC(=O)c1cc(C)n(C)c1C)S(=O)(=O)c1cccc(C(F)(F)F)c1,-4.4,0,0,0,0,0,-,-
Cc1csc(NC(=O)c2cccc(Cn3nc(C)c(Br)c3C)c2)n1,-3.7,0,0,0,0,0,-,-
O=c1ccc2cc3c([nH]c4ccc(Br)cc43)oc-2c1O,0,0,0,0,37,71,0,0
Cc1cccc(NC(=O)C2(C)CC3c4ccccc4C2c2ccccc23)c1 (centres undefined),0,0,0,0,0,0,-,-
C#CCNC(=O)C1=C[C@H](c2ccccc2)[C@@H](CCCO)[C@H](OCC)O1,0,-,-,-,-,-,-,-
CC(=O)Nc1cc(NC(C)=O)cc(C(=O)NC(C)(C)C)c1,0,0,0,0,0,0,-,-
CCc1c(C)sc2nc(C(C)C)nc(SCC(=O)N3CCc4ccccc4C3)c12,0,0,0,0,0,0,-,-
Cc1cccc(-c2nnc(SCC#N)n2-c2cccc(Cl)c2)c1,0,0,0,0,0,0,-,-
COC(=O)c1ccc(C23CC4(C2)[C@H](CN(C)[C@@H]4c2ccccc2)C3c2ccc(Cl)nc2)cc1 (some centres undefined),0,-,-,-,-,-,-,-
CCn1c(SCC(=O)N2CCOCC2)nc(O)cc1=O,0,0,0,0,0,71,0,0
CCOC(=O)c1sc2nc[nH]c(=O)c2c1C,0,0,0,0,0,79,73,0
COCCCNC(=O)c1ccc(CS(=O)(=O)c2ccc(Br)cc2)o1,0,0,0,0,0,75,0,0
O=S1(=O)N=C(Nc2ccc(N3CCOCC3)cc2)c2ccccc21,0,0,0,0,0,0,-,-
Cc1cc(NC(=O)CSc2nnc(-c3ccc(Br)o3)n2Cc2ccccc2)no1,-5,0,0,0,0,0,-,-
